Screening data deposited in PubChem BioAssay by Johns Hopkins Ion Channel Center.
The list is not random: actives were taken first. Their share in the collection is about 3.8%.
KCNK3 block – human KCNK3 channel inhibition, primary screen | 0.84% of 340,000 active | B-score at 10 µM | AID 602410 | O14649 | CHO-KCNK3 thallium flux, FluxOR fluorescence; hits give low values;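 active = B-score under library mean minus 4 SD, starting fluorescence ratio at most library mean plus 5 SD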;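 also: more negative B-score means stronger inhibition of thallium flux through KCNK3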
KCNQ1 pot – human KCNQ1 channel potentiation or activation | 0.35% of 310,000 active | P51787 | CHO-K1 KCNQ1, thallium flux FluxOR fluorescence; hits give high values | B-score at 10 µM;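 active = fluorescence ratio B-score, a plate-corrected score, at least three library SD, with initial intensity B-score within 5 SD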
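System: Stable KCNQ1 CHO-K1 line | Incubation: 90 min dye loading and 20 min compound exposure, both at room temperature | Measure: Ratio B score | Medium: Assay buffer for compound exposure, DMSO matched across wells | Compound dosing: Single-concentration screen | Probe or stimulus: K+/Tl+ depolarizing stimulus | Measured by: Kinetic FluxOR fluorescence, 10 s baseline plus 110 s post-stimulus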
KCNQ1 inh – human KCNQ1 channel inhibition; P51787; CHO-K1 KCNQ1, FluxOR thallium flux fluorescence; hits give high values; B-score at 10 µM; 1.3% of 310,000 active;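 active = compounds whose thallium flux B-score, printed positive for inhibition, exceeds three library SD while starting fluorescence stays within three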;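 also: channel opened by potassium depolarization with thallium stimulus after 20 min compound exposure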
hERG protect – hERG (human) protection from proarrhythmic block | CHO-hERG, FluxOR thallium flux, dofetilide IC70 present | 0.51% of 310,000 active | Q12809 | activation (rescue from dofetilide block), less the hit threshold, % at 10 µM;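 active = activation above the mean of controls blocked by dofetilide plus 5 SD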;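 also: thallium influx through hERG after potassium depolarization seen as dye fluorescence rise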
Target sequence (Q12809 whole entry, looked up): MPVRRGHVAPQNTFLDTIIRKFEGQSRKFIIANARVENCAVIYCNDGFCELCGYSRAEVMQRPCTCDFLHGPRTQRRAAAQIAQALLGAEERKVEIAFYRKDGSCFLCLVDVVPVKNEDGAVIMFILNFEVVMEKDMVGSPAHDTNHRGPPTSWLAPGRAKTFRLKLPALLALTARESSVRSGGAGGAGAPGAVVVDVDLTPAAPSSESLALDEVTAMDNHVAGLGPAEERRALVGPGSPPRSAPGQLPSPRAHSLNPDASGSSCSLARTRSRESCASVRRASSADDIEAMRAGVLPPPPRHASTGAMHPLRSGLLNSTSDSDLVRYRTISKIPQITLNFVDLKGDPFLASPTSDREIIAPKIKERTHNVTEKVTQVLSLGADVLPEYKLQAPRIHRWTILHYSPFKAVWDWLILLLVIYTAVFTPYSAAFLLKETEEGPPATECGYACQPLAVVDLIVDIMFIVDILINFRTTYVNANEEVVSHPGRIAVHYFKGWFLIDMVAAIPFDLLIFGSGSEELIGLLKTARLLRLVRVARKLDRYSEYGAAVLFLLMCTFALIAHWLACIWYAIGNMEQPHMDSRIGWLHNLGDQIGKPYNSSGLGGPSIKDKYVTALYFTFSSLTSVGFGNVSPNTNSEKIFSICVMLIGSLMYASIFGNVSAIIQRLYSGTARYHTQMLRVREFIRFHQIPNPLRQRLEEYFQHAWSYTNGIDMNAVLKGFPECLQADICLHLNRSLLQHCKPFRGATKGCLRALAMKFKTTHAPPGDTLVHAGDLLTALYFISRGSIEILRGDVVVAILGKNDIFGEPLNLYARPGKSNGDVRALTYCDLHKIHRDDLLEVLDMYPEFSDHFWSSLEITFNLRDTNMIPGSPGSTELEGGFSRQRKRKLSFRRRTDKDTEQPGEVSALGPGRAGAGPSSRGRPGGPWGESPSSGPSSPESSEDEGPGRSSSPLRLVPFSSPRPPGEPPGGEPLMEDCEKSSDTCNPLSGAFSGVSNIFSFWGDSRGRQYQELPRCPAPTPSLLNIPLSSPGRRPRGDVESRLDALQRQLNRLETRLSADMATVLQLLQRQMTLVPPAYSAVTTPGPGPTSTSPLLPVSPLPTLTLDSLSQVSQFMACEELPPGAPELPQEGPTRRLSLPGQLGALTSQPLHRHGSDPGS
Kir21 inh – Kir2.1 (mouse) channel inhibition. P35561. HEK293-Kir2.1, FluxOR thallium flux fluorescence; hits give low values. B-score at 10 µM. 0.85% of 310,000 active;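 active = fluorescence ratio B-score at or below minus 3 SD of library scores, with starting-brightness B-score within 2 SD, cut at about -4.2 in these data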;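 also: channel flux triggered by added potassium and thallium sulfate stimulus; B-score of peak minus minimum fluorescence over baseline after thallium stimulus; more negative B-score means stronger Kir2.1 block with less thallium influx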
KCNK9 inh – blocks the human KCNK9 two-pore domain potassium channel; Q9NPC2; HEK293 KCNK9, FluxOR thallium flux fluorescence; hits give low values; B-score at 10 µM; 1.2% of 310,000 active; AID 488922;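 active = ratio B-score over 3 SD below the library mean, with starting fluorescence within 5 SD of its mean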;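 also: negative B-score means less thallium flux so channel inhibition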
KCNK9 block conf – human KCNK9 inhibitor confirmation; inhibition, % at 10 µM; 43% of 4,900 active; shares compounds with KCNK9 inh; HEK293 KCNK9 cells, FluxOR thallium flux fluorescence;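 active = thallium signal inhibited by more than 5 SD of the compound-free buffer control wells, on both duplicate plates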
Kir2-1 spec – mouse Kir2.1 off-target activity of KCNK9 modulators; AID 492993; inhibition, % at 10 µM; 4% of 4,900 active; shares compounds with KCNK9 inh; Kir2.1 cells, FluxOR thallium flux fluorescence;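 active = thallium signal drop more than 5 SD beyond the mean of the no-compound control wells, seen in both duplicate plates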;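 also: signal is fluorescence rise after thallium addition divided by baseline fluorescence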
KCNK9 uninduced – second counter-screen for KCNK9 modulators: effect in non-induced cells. shares compounds with KCNK9 inh. non-induced KCNK9-HEK293, FluxOR thallium flux. inhibition, % at 10 µM. 40% of 4,900 active;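 active = thallium signal drop beyond 5 SD of the untreated control mean, on both duplicate plates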
Numbers stand for hits; - = inactive; . = no result shown.

SMILES | KCNK3 block | KCNQ1 pot | KCNQ1 inh | hERG protect | Kir21 inh | KCNK9 inh | KCNK9 block conf | Kir2-1 spec | KCNK9 uninduced
CCOC(=O)c1c(NC(=O)C(=O)N/N=C/c2ccc(O)c(OC)c2)sc2c1CCCCC2 | - | - | - | - | - | -8.47 | 55.5% | - | 30.5%
O=C(OCn1ncc(Cl)c(Cl)c1=O)c1ccc(C(F)(F)F)cc1 | - | - | - | - | - | - | . | . | .
CC(C)(C)NC(=O)N1c2ccccc2Sc2ccccc21 | - | - | - | - | - | - | - | - | -
Cc1nc(NC(=O)COC(=O)c2cccs2)c(Cl)cc1Cl | - | . | . | . | . | . | . | . | .
O=C1C(Cc2ccccc2)Nc2ncnc(N3CCCCC3)c2N1Cc1ccc(Cl)cc1 (centres undefined) | - | - | - | - | - | -17 | 76% | - | 34%
Cc1ccccc1N1CCN(C2CCCN(C(=O)c3noc4c3CCCC4)C2)CC1 (centres undefined) | - | - | - | - | - | - | - | - | -
O=C(O)C1CCN(S(=O)(=O)c2ccc(N3CCOCC3)c([N+](=O)[O-])c2)CC1 | - | - | - | - | - | - | . | . | .
Cc1ccc(N2CCN(S(=O)(=O)c3ccc(Cl)s3)CC2C)cc1 (centres undefined) | - | - | - | - | - | - | - | - | -
CN(C)S(=O)(=O)c1ccc(N2CCCC2)c(C(=O)NCC2COc3ccccc3O2)c1 (centres undefined) | - | - | - | - | - | - | - | - | -
O=C(Nc1cc2c3c(c1)C1CCCC1CN3CC1CCCC21)c1ccccc1 (centres undefined) | - | - | 9 | - | - | -11.8 | - | - | -
O=S(=O)(c1cccc2cccnc12)N1CCN(Cc2ccc3c(c2)OCO3)CC1 | - | - | - | - | - | - | - | - | -
CC1=C(C(=O)Nc2cccc(C(=O)N3CCC(C(N)=O)CC3)c2)SCCO1 | - | - | - | - | - | - | . | . | .
C[C@H](CO)N1C[C@H](C)[C@@H](CN(C)C(=O)Nc2ccc3c(c2)OCO3)Oc2ccc(NS(=O)(=O)c3ccc(F)cc3)cc2C1=O | - | . | . | . | . | . | . | . | .
O=[N+]([O-])c1cccc(-c2ccc(C(=S)N3CCN(c4ccccc4)CC3)o2)c1 | - | - | - | - | - | -8.27 | 33.0% | - | 41.5%
Cc1ccccc1OCCCC(=O)NCc1ccco1 | - | - | - | - | - | - | . | . | .
N#C/C(=C/c1ccc(N2CCOCC2)o1)c1ccc(Cl)cc1 | - | - | - | - | - | -10 | 74% | 38% | 80%
N#CC1=C(N)C(C#N)(C#N)C(c2cccnc2)C2CC(c3ccccc3)CC=C12 (centres undefined) | - | - | - | - | - | - | . | . | .
O=C(NCO)c1cccnc1 | - | . | . | . | . | . | . | . | .
Cc1csc(=O)n1CCC(=O)OCC(=O)c1c(N)n(CC(C)C)c(=O)n(C)c1=O | - | - | - | - | - | - | . | . | .
CCCC/C=C/C(NC(=O)CCc1ccccc1)c1ccccc1 (centres undefined) | - | - | - | - | - | -10 | 47.5% | - | 35.0%
O=C(COC(=O)c1ccccc1NC(=O)c1ccccc1)c1cccc([N+](=O)[O-])c1 | - | - | - | - | - | -13.6 | 69.0% | - | 32.5%
O=C(Nc1cccc(-c2nc3ncccc3o2)c1)c1ccccc1 | - | - | - | - | - | - | . | . | .
Cc1cnc(CN2CCc3c([nH]c4ccccc34)C2C2CCCCC2)[nH]1 (centres undefined) | - | - | - | - | - | - | . | . | .
C=CCN(C)CC/C=C1\c2ccccc2CSc2ccccc21 | - | - | - | - | - | - | - | - | -
COc1ccc(-c2ccc(SCC(=O)c3cccs3)nn2)cc1OC | - | - | - | - | - | - | . | . | .
SMILES | KCNK3 block | KCNQ1 pot | KCNQ1 inh | hERG protect | Kir21 inh | KCNK9 inh | KCNK9 block conf | Kir2-1 spec | KCNK9 uninduced
Cc1cccc(C)c1NC(=O)C(C)c1ccc(-c2ccccc2)c(F)c1 (centres undefined) | - | - | - | - | - | -10.4 | 47.0% | - | 45.5%
CCN(CC)S(=O)(=O)c1ccc(NC(=O)COC(=O)CNS(=O)(=O)/C=C/c2ccccc2)cc1 | - | - | - | - | - | - | . | . | .
Cc1ccc(CN2CCN(Cc3ccccc3C(F)(F)F)CC2)cc1 | - | - | - | - | -4.55 | - | - | - | -
COc1cccc(S(=O)(=O)N2CCN(Cc3ccc4c(c3)OCO4)CC2)c1 | - | - | - | - | - | - | - | - | -
CCN(CC)Cc1c(O)ccc2occ(C(=O)c3ccc(OC)cc3)c12 | - | - | - | - | - | - | . | . | .
c1ccc(-c2nc3ccccn3c2NCc2ccc3c(c2)OCO3)cc1 | - | - | - | - | - | - | . | . | .
COc1cc(-c2nnc(COc3ccc4ccccc4c3)o2)cc(OC)c1OC | - | - | - | - | - | - | - | - | -
COc1ccc(OCC(=O)Nc2c3c(nn2C(C)(C)C)CSC3)cc1 | - | - | - | - | - | -13.7 | 57.0% | - | 24.0%
CCOC(=O)c1cnc2ccc(C(=O)OC)cc2c1Nc1ccc2c(c1)OCCO2 | - | - | - | - | - | - | . | . | .
O=C1C2C3C=CC(CC3)C2C(=O)N1c1ccccc1[N+](=O)[O-] (centres undefined) | - | - | - | - | - | - | . | . | .
CC(C)c1cccc(OCCN2CCCC2)c1 | - | - | - | - | - | - | . | . | .
CCOc1ccccc1NC(=O)Cc1coc2ccc(C)cc12 | - | - | - | - | - | -10.9 | 25.0% | - | 43.0%
CCN(C(=S)Nc1ccc(Oc2ccccc2)cc1)c1ccccc1 | - | - | - | - | - | - | - | - | -
CC1=CC(C)C(/C=N/N=C(N)N)C(C)C1 (centres undefined) | - | - | - | - | - | - | . | . | .
COc1c(C)cc(C(=O)C2CCCN(C(=O)c3cccc(-n4cccn4)c3)C2)cc1C (centres undefined) | - | - | - | - | - | - | - | - | -
COC(=O)C1=C(C)N(Cc2ccccc2)C(=NCc2ccc(OC)cc2)N[C@H]1c1ccccc1 | - | . | . | . | . | . | . | . | .
CC(C)CC(NC(N)=O)C(=O)NCCc1ccc(Cl)cc1 (centres undefined) | - | - | - | - | - | - | . | . | .
CCCC(/C=C/c1ccc(OC(C)=O)cc1)=C1/c2ccccc2C(=O)N1c1ccccc1 | - | . | . | . | . | . | . | . | .
COc1ccc(N(CC(=O)NCCC2=CCCCC2)S(=O)(=O)c2ccc(C)cc2)cc1 | . | - | - | - | - | - | . | . | .
Cc1ccc(C(=O)c2coc3c2C(=O)C(=O)c2ccccc2-3)cc1 | - | - | - | - | - | -9.36 | - | - | -
CN(C)CC/C=C1\c2cc(Cl)ccc2Sc2cc(F)c(F)cc21 | - | - | - | - | -4.22 | - | - | 33.5% | -
CCn1c(=O)n(CC)c2cc(N3CCCC3)c(NC(=O)c3ccccc3OC)cc21 | - | - | - | - | - | -9 | 42% | - | -
CC(=O)Nc1ccc(S(=O)(=O)NCCC(=O)N2CCC(Cc3ccccc3)CC2)cc1 | - | . | . | . | . | . | . | . | .
Cc1cc(C)c2c(N)c(C(=O)c3ccc(Cl)c(Cl)c3)sc2n1 | - | - | - | - | - | - | . | . | .
